Data from ChEMBL document CHEMBL1157342, “Isolation of gelsedine-type indole alkaloids from Gelsemium elegans and evaluation of the cytotoxic activity of gelsemium alkaloids for A431 epidermoid carcinoma cells” (J Nat Prod, 2006).

Tested on: A-431
Assay: Cytotoxicity against human A431 cells after 48 hrs by trypan blue test
Type: functional, cell-based
Conditions: A-431, 48 h
In short: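 A431 human epidermoid carcinoma cells were grown at 5% CO2, 37 °C, seeded in 12-well plates at 1 × 10^5 cells/well and treated at semiconfluence (about 5 × 10^5 cells/well). DMSO stocks (100 mM) were diluted in serum-free RPMI-1640 to 10 nM–100 µM final, with DMSO below 0.1%. After 48 h, cells were counted in a Bürker-Türk chamber with trypan blue. Survival was expressed as % of untreated control. EC50 was taken from three independent experiments, mean ± SEM.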

Compound `C/C=C1\CN(C)[C@H]2C[C@@]3(C(=O)N(OC)c4cc(OC)ccc43)[C@H]3C[C@@H]1[C@@H]2CO3` has an EC50 of over 100 µM.

Work on `CCC1=N[C@H]2C[C@@]3(C(=O)N(OC)c4ccccc43)[C@@H]3OC[C@H]2[C@H]1[C@H]3O` yielded an EC50 of over 100 µM.

In the case of `CCC1=N[C@H]2C[C@@]3(C(=O)N(OC)c4ccccc43)[C@@H]3OC[C@H]2[C@H]1[C@H]3OC(C)=O`, the EC50 is reported as 0.25 µM.

Work on `C/C=C1\CN2[C@H]3Cc4c([nH]c5ccccc45)[C@@H]2C[C@@H]1C3(CO)C(=O)OC` (some centres undefined) yielded an EC50 of over 100 µM.

With `CCC1=N[C@H]2C[C@@]3(C(=O)N(OC)c4ccccc43)[C@@H]3OC[C@H]2[C@@]1(O)[C@H]3OC(C)=O` the EC50 was 36 µM.

`CCC1=N[C@H]2C[C@@]3(C(=O)N(OC)c4cc(OC)ccc43)[C@@H]3OC[C@H]2[C@H]1[C@H]3O` was tested, and the EC50 was over 100 µM.

Compound `CCC1=N[C@H]2C[C@@]3(C(=O)N(OC)c4ccccc43)[C@@H]3OC[C@H]2[C@@]1(O)[C@H]3O` has an EC50 of 1.3 µM.

Compound `CC[C@H]1N[C@H]2C[C@@]3(C(=O)N(OC)c4ccccc43)[C@H]3C[C@@H]1[C@@H]2CO3` [GELSEDINE] has an EC50 of 0.35 µM.

`CC[C@H]1N[C@H]2C[C@@]3(C(=O)N(OC)c4cc(OC)ccc43)[C@H]3C[C@@H]1[C@@H]2CO3` [GELSEMICINE] showed an EC50 of 0.75 µM.

Work on `C=C[C@]12CN(C)[C@@H]3[C@H]4CO[C@H](C[C@H]41)[C@]1(C(=O)Nc4ccccc41)[C@@H]32` [GELSEMINE] yielded an EC50 of over 100 µM.

`CCC(=O)[C@]12N[C@H]3C[C@@]4(C(=O)N(OC)c5ccccc54)[C@H](OC[C@H]31)[C@@H]2O` [GELSEMOXONINE] gave an EC50 of over 100 µM.

In the case of `CCC1=N[C@H]2C[C@@]3(C(=O)N(OC)c4ccccc43)[C@H]3C[C@@H]1[C@@H]2CO3` [GELSENICINE], the EC50 is reported as 37 µM.

Work on `C/C=C1\CN(C)[C@H]2C[C@@]3(C(=O)N(OC)c4ccccc43)[C@H]3C[C@@H]1[C@@H]2CO3` [HUMANTENINE] yielded an EC50 of over 100 µM.

`C=C[C@@]12CN(C)[C@H]3C[C@]14C(=Nc1ccccc14)[C@@H]1C[C@@H]2[C@@H]3CO1` [KOUMINE] showed an EC50 of over 100 µM.
